Experimental data: article PMC4306484 (ACS Chemical Neuroscience, 2014)
Marks after values point to notes of the source that are not given here.

Tests used:
[1] = tested on: SC-CA1 synapse; experiment: Extracellular field potential recordings; parameters: species or system C57BL6/J mice; conditions: for effect on fEPSP slope: agonist alone: 3 μM LSP1-2111, 1 μM DCPG or 30 μM LSP4-2022
Summary of the method: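 Coronal hippocampal slices (400 μm) from six-week-old male mice anesthetized with isoflurane, cut in ice-cold sucrose solution. Slices recovered in NMDG-HEPES (15 min, 32 °C), then in ACSF (≥1 h, RT), and were perfused with 32 °C ACSF. CA1 stratum radiatum recordings used paired pulses (100 μs, 20 ms apart, 0.05 Hz). After 10 min baseline, drugs in ACSF were given for 5 or 10 min; PAM was preapplied 5 min, then coapplied with agonist. Slopes from three sweeps were averaged and normalized to predrug baseline. Paired-pulse ratio was second/first slope. N = 3–4; mean ± SEM.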

[2] = molecular target: T1, rat mGlu8 (Rattus norvegicus, UniProt P70579); experiment: Thallium flux assay, HEK293 cells expressing rat mGlu8 and GIRK1/2 channels; type: cell-based
[3] = molecular target: human mGlu4 (Homo sapiens, UniProt Q14833); experiment: Calcium mobilization assay, human mGlu4/Gqi5/CHO cells; type: cell-based; conditions: for Kb / log α (affinity cooperativity) / log β (efficacy cooperativity) / α / β: calcium assay
[4] = molecular target: rat mGlu7 (Rattus norvegicus, UniProt P35400); experiment: Calcium mobilization assay, rat mGlu7/Gα15/HEK cells; type: cell-based; conditions: for Kb / log α (affinity cooperativity) / log β (efficacy cooperativity) / log τB / α / β / τB: calcium assay
[5] = molecular target: T1, rat mGlu8; experiment: Calcium mobilization assay, rat mGlu8/Gα15/HEK cells; type: cell-based; conditions: for Kb / log α (affinity cooperativity) / log β (efficacy cooperativity) / log τB / α / β / τB: calcium assay
[6] = molecular target: rat mGlu2 (Rattus norvegicus, UniProt P31421); experiment: Fold-shift assay in rat mGlu2/Gα15-expressing cells; type: cell-based; conditions: listed as VU0155094
[7] = molecular target: mGlu4 (Rattus norvegicus, UniProt P31423); experiment: Thallium flux assay, cells expressing mGlu4 and GIRK1/2; type: cell-based; conditions: GIRK assay
Sequence of mGlu4 (P31423 33-912): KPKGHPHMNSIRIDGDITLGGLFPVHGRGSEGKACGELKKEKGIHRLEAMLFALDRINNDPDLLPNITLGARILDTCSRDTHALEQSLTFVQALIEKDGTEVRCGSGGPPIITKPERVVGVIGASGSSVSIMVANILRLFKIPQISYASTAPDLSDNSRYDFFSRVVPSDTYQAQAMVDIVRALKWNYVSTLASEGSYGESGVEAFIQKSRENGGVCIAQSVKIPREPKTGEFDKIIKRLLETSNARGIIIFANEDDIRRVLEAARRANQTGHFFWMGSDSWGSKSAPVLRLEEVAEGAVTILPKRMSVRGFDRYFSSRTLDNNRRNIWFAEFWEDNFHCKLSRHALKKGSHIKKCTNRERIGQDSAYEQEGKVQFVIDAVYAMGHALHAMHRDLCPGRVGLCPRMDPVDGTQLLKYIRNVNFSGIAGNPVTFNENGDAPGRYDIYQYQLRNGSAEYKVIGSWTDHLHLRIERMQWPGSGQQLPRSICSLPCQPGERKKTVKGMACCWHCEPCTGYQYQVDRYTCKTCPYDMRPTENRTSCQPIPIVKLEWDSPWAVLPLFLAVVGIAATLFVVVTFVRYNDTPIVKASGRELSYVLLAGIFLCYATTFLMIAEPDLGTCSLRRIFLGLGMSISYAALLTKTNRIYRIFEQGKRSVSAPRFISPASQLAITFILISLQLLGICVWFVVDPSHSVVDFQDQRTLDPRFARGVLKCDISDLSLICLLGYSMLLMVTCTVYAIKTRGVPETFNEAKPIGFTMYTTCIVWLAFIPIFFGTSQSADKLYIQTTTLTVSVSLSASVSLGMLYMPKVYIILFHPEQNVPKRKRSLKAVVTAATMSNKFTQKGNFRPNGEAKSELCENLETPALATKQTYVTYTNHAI

T1 sequence (P70579 34-908): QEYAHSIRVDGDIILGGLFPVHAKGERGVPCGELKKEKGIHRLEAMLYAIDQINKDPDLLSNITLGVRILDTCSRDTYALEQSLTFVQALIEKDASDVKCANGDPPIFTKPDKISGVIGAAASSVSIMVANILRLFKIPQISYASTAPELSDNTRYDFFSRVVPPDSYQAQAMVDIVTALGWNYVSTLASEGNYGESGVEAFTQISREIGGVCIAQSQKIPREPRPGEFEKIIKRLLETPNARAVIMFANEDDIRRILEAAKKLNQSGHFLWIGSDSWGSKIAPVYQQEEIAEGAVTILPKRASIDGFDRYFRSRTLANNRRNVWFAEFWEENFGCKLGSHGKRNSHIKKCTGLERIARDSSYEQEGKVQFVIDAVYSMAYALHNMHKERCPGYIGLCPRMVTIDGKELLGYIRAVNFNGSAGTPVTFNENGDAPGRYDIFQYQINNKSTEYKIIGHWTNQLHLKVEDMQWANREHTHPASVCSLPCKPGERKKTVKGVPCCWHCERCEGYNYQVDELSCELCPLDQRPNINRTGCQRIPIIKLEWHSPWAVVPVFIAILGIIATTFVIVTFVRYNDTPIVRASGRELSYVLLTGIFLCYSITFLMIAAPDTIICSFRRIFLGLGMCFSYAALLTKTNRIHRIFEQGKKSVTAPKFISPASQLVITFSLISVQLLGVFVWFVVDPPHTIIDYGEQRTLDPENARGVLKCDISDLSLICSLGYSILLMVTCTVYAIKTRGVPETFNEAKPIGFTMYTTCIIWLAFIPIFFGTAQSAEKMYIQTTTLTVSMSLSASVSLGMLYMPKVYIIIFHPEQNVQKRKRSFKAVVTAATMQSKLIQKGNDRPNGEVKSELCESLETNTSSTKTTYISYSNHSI
Sequence of human mGlu4 (Q14833 33-912): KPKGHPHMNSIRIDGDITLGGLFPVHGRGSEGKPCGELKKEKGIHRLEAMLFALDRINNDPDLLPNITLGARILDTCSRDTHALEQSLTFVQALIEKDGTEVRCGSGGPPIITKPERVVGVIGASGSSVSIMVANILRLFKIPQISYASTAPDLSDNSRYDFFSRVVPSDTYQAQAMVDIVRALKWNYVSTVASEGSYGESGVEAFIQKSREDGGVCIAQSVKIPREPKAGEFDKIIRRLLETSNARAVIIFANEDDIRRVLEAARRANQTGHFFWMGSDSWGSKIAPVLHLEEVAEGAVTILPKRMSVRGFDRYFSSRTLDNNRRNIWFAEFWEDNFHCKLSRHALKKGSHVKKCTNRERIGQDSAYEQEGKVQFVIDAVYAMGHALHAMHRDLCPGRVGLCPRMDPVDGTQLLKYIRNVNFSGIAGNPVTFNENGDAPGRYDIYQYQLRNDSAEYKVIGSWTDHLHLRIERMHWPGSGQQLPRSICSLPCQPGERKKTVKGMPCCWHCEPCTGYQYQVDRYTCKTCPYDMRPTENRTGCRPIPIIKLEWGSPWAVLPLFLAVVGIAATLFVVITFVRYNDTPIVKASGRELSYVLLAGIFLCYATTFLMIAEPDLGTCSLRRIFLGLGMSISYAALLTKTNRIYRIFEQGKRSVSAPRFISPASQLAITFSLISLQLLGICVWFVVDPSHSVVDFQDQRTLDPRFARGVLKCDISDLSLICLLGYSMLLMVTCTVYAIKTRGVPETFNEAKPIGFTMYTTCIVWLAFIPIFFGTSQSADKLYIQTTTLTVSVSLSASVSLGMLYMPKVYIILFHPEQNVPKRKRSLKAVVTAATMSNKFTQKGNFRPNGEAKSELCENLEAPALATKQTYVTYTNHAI
Sequence of rat mGlu7 (P35400 35-915): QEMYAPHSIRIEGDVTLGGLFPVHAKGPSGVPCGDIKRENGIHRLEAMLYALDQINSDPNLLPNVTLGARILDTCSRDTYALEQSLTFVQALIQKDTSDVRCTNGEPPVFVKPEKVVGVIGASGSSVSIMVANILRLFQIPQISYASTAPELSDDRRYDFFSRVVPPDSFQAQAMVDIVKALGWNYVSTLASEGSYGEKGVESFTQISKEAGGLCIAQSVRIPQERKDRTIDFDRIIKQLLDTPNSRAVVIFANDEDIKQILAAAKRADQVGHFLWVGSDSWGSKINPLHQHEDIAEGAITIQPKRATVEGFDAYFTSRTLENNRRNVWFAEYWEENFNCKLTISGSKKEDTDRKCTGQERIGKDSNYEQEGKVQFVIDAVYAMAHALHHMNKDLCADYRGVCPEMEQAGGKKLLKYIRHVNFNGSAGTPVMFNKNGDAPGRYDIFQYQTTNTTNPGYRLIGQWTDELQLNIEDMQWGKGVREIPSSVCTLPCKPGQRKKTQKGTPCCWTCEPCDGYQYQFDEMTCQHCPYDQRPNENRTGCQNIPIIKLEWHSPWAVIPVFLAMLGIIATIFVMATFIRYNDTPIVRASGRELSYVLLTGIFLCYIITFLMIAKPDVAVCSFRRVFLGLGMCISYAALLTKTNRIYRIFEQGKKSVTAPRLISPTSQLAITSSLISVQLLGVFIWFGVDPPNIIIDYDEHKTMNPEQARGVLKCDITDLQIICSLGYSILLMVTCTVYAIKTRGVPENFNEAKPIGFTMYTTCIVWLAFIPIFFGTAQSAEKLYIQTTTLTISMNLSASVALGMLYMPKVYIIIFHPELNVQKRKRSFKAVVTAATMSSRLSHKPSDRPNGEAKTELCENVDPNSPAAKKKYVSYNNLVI
Sequence of rat mGlu2 (P31421 19-872): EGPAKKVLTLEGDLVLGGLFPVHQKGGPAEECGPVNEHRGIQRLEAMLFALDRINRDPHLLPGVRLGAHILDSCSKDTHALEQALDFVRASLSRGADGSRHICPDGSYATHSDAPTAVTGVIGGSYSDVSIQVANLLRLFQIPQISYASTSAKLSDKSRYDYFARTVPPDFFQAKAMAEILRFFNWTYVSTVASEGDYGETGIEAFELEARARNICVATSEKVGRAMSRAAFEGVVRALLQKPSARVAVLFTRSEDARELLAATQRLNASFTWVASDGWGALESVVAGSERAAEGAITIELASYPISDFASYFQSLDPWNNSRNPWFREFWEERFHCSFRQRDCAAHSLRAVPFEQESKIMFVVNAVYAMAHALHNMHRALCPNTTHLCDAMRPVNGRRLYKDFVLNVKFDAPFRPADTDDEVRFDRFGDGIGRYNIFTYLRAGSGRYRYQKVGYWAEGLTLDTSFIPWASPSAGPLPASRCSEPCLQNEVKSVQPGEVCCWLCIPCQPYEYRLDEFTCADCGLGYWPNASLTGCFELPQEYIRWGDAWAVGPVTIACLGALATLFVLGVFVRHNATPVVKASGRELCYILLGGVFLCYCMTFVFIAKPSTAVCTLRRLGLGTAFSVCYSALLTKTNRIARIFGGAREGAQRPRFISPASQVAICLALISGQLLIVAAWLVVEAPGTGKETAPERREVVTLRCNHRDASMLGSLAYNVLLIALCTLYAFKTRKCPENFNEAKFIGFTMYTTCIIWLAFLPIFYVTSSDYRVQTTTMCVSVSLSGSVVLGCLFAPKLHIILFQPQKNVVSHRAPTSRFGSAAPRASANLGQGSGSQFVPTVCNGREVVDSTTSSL

With COc1cc(C(O)P(=O)(O)CC[C@H](N)C(=O)O)cc([N+](=O)[O-])c1O (stereo partly drawn) [LSP1-2111, (2S)-2-amino-4-[hydroxy[hydroxy(4-hydroxy-3-methoxy-5-nitro-phenyl)methyl]phosphoryl]butanoic acid] the “effect on fEPSP slope” value [1] was “has no effect on fEPSP slope”.

In the case of N[C@H](C(=O)O)c1ccc(C(=O)O)c(C(=O)O)c1 [DCPG, (S)-3,4-dicarboxyphenylglycine], the “effect on fEPSP slope” value [1] is reported as “has no effect on fEPSP slope”.

COC(=O)c1ccc(-n2c(C)cc(C(=O)CSc3ccc(NC(C)=O)cc3)c2C)cc1 [Compound 1, methyl 4-(3-(2-((4-acetamidophenyl)thio)acetyl)-2,5-dimethyl-1H-pyrrol-1-yl)benzoate] was tested, and the EC50 [2] was 1.62 µM, the “agonist activity in the absence of glutamate” value [2] was “did not exhibit agonist activity” and the Kb ([3]; KB, agonist Glu) was 13.3 µM. For the same compound, the Kb ([3]; KB, agonist L-AP4) was 13.2 µM, the Kb ([3]; KB, agonist LSP4-2022) was 10.6 µM and the “log α (affinity cooperativity)” value ([3]; agonist Glu) was 0.28 ± 0.07. For the same compound, the “log β (efficacy cooperativity)” value ([3]; agonist Glu) was 0.16 ± 0.08 ^f ^h, the α ([3]; agonist Glu) was 1.9 and the β ([3]; agonist Glu) was 1.4. For the same compound, the “log α (affinity cooperativity)” value ([3]; agonist L-AP4) was “–0.15 ± 0.30 ^k”, the “log β (efficacy cooperativity)” value ([3]; agonist L-AP4) was 0.67 ± 0.27 ^f ^i and the α ([3]; agonist L-AP4) was 0.71. The β ([3]; agonist L-AP4) was 4.7, the “log α (affinity cooperativity)” value ([3]; agonist LSP4-2022) was 0.17 ± 0.13 ^l and the “log β (efficacy cooperativity)” value ([3]; agonist LSP4-2022) was 0.33 ± 0.07 ^j. For the same compound, the α ([3]; agonist LSP4-2022) was 1.5, the β ([3]; agonist LSP4-2022) was 2.1 and the Kb ([3]; pKB, agonist L-AP4, eq 2) was 13.2 µM. For the same compound, the Kb ([4]; KB, agonist LSP4-2022) was 8 µM, the “fold greater modulator affinity with L-AP4 than with glutamate as agonist” value ([4]; calcium) was 4 fold and the “log α (affinity cooperativity)” value ([4]; agonist Glu) was 0.58 ± 0.13. For the same compound, the “log β (efficacy cooperativity)” value ([4]; agonist Glu) was 0.68 ± 0.12 ^g ^h, the “log τB” value ([4]; agonist Glu) was “–0.17 ± 0.03” and the α ([4]; agonist Glu) was 3.8. The β ([4]; agonist Glu) was 4.8, the τB ([4]; agonist Glu) was 0.81 and the “log α (affinity cooperativity)” value ([4]; agonist L-AP4) was 0.39 ± 0.21. For the same compound, the “log β (efficacy cooperativity)” value ([4]; agonist L-AP4) was 0.07 ± 0.03 ^g ^i, the “log τB” value ([4]; agonist L-AP4) was “–0.09 ± 0.04” and the α ([4]; agonist L-AP4) was 2.4. For the same compound, the β ([4]; agonist L-AP4) was 1.2, the “log α (affinity cooperativity)” value ([4]; agonist LSP4-2022) was 0.82 ± 0.26 ^l and the “log β (efficacy cooperativity)” value ([4]; agonist LSP4-2022) was “–0.10 ± 0.10 ^g ^j”. For the same compound, the “log τB” value ([4]; agonist LSP4-2022) was “–0.22 ± 0.06”, the α ([4]; agonist LSP4-2022) was 6.6 and the β ([4]; agonist LSP4-2022) was 0.8. For the same compound, the τB ([4]; agonist LSP4-2022) was 0.61, the Kb ([4]; pKB, agonist Glu, eq 2) was 17 µM and the Kb ([4]; pKB, agonist L-AP4, eq 2) was 4.17 µM. The Kb ([5]; agonist Glu) was 8.6 µM, the Kb ([5]; agonist L-AP4) was 14.7 µM and the Kb ([5]; agonist LSP4-2022) was 14 µM. The “log α (affinity cooperativity)” value ([5]; agonist Glu) was 0.61 ± 0.39, the “log β (efficacy cooperativity)” value ([5]; agonist Glu) was 0.08 ± 0.02 ^h and the “log τB” value ([5]; agonist Glu) was “–0.12 ± 0.03”. It also gave a α ([5]; agonist Glu) of 4.1, a β ([5]; agonist Glu) of 1.2 and a τB ([5]; agonist Glu) of 0.75. For the same compound, the “log α (affinity cooperativity)” value ([5]; agonist L-AP4) was 0.92 ± 0.08 ^k, the “log β (efficacy cooperativity)” value ([5]; agonist L-AP4) was 0.05 ± 0.03 ^i and the “log τB” value ([5]; agonist L-AP4) was “–0.14 ± 0.04”. It also gave a α ([5]; agonist L-AP4) of 8.3, a β ([5]; agonist L-AP4) of 1.1 and a τB ([5]; agonist L-AP4) of 0.73. The “log α (affinity cooperativity)” value ([5]; agonist LSP4-2022) was 0.93 ± 0.06 ^l, the “log β (efficacy cooperativity)” value ([5]; agonist LSP4-2022) was 0.05 ± 0.06 ^j and the “log τB” value ([5]; agonist LSP4-2022) was “–0.10 ± 0.06”. It also gave a α ([5]; agonist LSP4-2022) of 8.6, a β ([5]; agonist LSP4-2022) of 1.1 and a τB ([5]; agonist LSP4-2022) of 0.80. For the same compound, the “shift of glutamate concentration-response (PAM or NAM activity) at mGlu2” value [6] was “inactive” and the “effect on paired-pulse ratio” value ([1]; PAM and LSP4-2022 applied together) was “increases the paired-pulse ratio”.

With O=C(Nc1ccc(Oc2ccc(Cl)cn2)c(Cl)c1)c1ccccn1 [Compound 20, N-(3-chloro-4-((5-chloropyridin-2-yl)oxy)phenyl)picolinamide] the “log αβ (combined cooperativity)” value ([7]; agonist Glu) was 0.54 ± 0.06 ^i, the αβ ([7]; agonist Glu) was 3.5 and the “log αβ (combined cooperativity)” value ([7]; agonist L-AP4) was 0.58 ± 0.04 ^j. For the same compound, the αβ ([7]; agonist L-AP4) was 3.8, the “log αβ (combined cooperativity)” value ([7]; agonist LSP4-2022) was 0.54 ± 0.003 ^k and the αβ ([7]; agonist LSP4-2022) was 3.5. For the same compound, the Kb ([7]; agonist Glu) was 0.306 µM, the Kb ([7]; agonist L-AP4) was 0.304 µM and the Kb ([7]; agonist LSP4-2022) was 0.268 µM.

With N[C@@H](CCP(=O)(O)C(O)c1ccc(OCC(=O)O)cc1)C(=O)O (stereo partly drawn) [LSP4-2022, (2S)-2-amino-4-(((4-(carboxymethoxy)phenyl)(hydroxy)methyl)(hydroxy)phosphoryl)butanoic acid, reference compound] the “Fold ΔpKA vs. Glu (fold higher affinity than glutamate)” value ([3]; calcium) was 9 fold, the “fold lower affinity compared to glutamate” value ([5]; calcium) was 10 fold and the “effect on paired-pulse ratio” value ([1]; 30 μM LSP4-2022 alone) was “causes an increase in paired-pulse ratio”. The “effect on fEPSP slope” value [1] was “causes a decrease in the fEPSP slope”.
